Results on 6 molecules are retold here after ChEMBL document CHEMBL1136151, “Suzuki cross-coupling approaches to the synthesis of bioactive 3-substituted and 5-substituted-4-methoxy-6-methyl-2-pyrones” (Bioorg Med Chem Lett, 2003).

The first experiment concerns Escherichia coli. The experiment in a line: Antimicrobial activity against Escherichia coli was determined after 96 hours of incubation. It is filed as functional. In a few lines:
(§1)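 Disk diffusion: cellulose disks loaded with test compound and placed on bacterial plates, with an EtOH control disk. Incubation 96 h. Read-out is the radius (mm) of the inhibition zone.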
In the case of `Cc1cc(/C=C/c2ccccc2)cc(=O)o1`, the Activity is 17 mm.
The same measure, in the same setting: as for `COc1cc(=O)oc(C)c1/C=C/c1ccccc1`, the figure is 6 mm; as for `COc1ccc(-c2c(OC)cc(=O)oc2C)cc1`, 5 mm; as for `COc1cc(C)oc(=O)c1-c1cccc([N+](=O)[O-])c1`, 0 mm.
For the molecule `COc1cc(C)oc(=O)c1-c1ccccc1`, the Activity stood at 0 mm.
For the molecule `COc1cc(C)oc(=O)c1/C=C/c1ccccc1`, the Activity came to 0 mm.

For another experiment, the system named is Schizosaccharomyces pombe. The experiment in a line: Antimicrobial activity against Schizosaccharomyces pombe was determined after 48 hours of incubation. It is filed as functional. In a few lines:
(§2)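 Disk diffusion on yeast plates: cellulose disks carrying test compound, with an EtOH control. Incubation 48 h. The inhibition zone radius is recorded in mm.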
The molecule `Cc1cc(/C=C/c2ccccc2)cc(=O)o1` registered an Activity of 18 mm.
In turn, `COc1cc(=O)oc(C)c1/C=C/c1ccccc1` came in with an Activity of 0 mm.
For the molecule `COc1ccc(-c2c(OC)cc(=O)oc2C)cc1`, the Activity was 18 mm.
In the case of `COc1cc(C)oc(=O)c1-c1cccc([N+](=O)[O-])c1`, the Activity worked out at 0 mm.
The molecule `COc1cc(C)oc(=O)c1-c1ccccc1` had an Activity of 0 mm.
Molecule `COc1cc(C)oc(=O)c1/C=C/c1ccccc1` returned an Activity of 0 mm.

Another experiment relates to Candida albicans. The experiment in a line: Antimicrobial activity against Candida albicans was determined after 48 hours of incubation. It is filed as functional. In a few lines:
as §2
With `Cc1cc(/C=C/c2ccccc2)cc(=O)o1`, the Activity was 0 mm.
On the same count and under the same terms, in the case of `COc1cc(=O)oc(C)c1/C=C/c1ccccc1` it was 0 mm; in that of `COc1ccc(-c2c(OC)cc(=O)oc2C)cc1`, 11 mm.
The molecule `COc1cc(C)oc(=O)c1-c1cccc([N+](=O)[O-])c1` displayed an Activity of 0 mm.
With `COc1cc(C)oc(=O)c1-c1ccccc1`, the Activity stood at 0 mm.
With `COc1cc(C)oc(=O)c1/C=C/c1ccccc1`, the Activity stood at 0 mm.

In another experiment the test system is Saccharomyces cerevisiae. The experiment in a line: Antimicrobial activity against Saccharomyces cerevisiae was determined after 48 hours of incubation. It is filed as functional. In a few lines:
as §2
As to `Cc1cc(/C=C/c2ccccc2)cc(=O)o1`, the Activity turned out to be 0 mm.
The molecule `COc1cc(=O)oc(C)c1/C=C/c1ccccc1` displayed an Activity of 0 mm.
`COc1ccc(-c2c(OC)cc(=O)oc2C)cc1` showed an Activity of 0 mm.
For the molecule `COc1cc(C)oc(=O)c1-c1cccc([N+](=O)[O-])c1`, the Activity is recorded as 0 mm.
Molecule `COc1cc(C)oc(=O)c1-c1ccccc1` yielded an Activity of 0 mm.
As for `COc1cc(C)oc(=O)c1/C=C/c1ccccc1`, the Activity turned out to be 0 mm.

In a further experiment the test system is Aspergillus niger. The experiment can be described thus: Percent growth of Aspergillus niger after 7 days of incubation. The arrangement: concentration or dose not given beside the values. Type of experiment: functional. In a few lines:
(§3)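 Fungal plate assay: pyrone dissolved in absolute EtOH at 10mg/mL and pipetted 2 cm offset from the centre of the plate containing the organism. EtOH alone served as control. Growth is recorded as percentage of the organism after 72 h and after 7 days of incubation.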
For the molecule `Cc1cc(/C=C/c2ccccc2)cc(=O)o1`, the Growth is recorded as 100%.
`COc1cc(=O)oc(C)c1/C=C/c1ccccc1` returned a Growth of 90%.
On to `COc1ccc(-c2c(OC)cc(=O)oc2C)cc1`, for which the Growth came to 90%.
For `COc1cc(C)oc(=O)c1-c1cccc([N+](=O)[O-])c1`, the Growth was 100%.
Consider `COc1cc(C)oc(=O)c1-c1ccccc1`, for which the Growth was determined as 100%.
For `COc1cc(C)oc(=O)c1/C=C/c1ccccc1`, the Growth amounted to 100%.

The subject of the next experiment is Botrytis cinerea. The experiment can be described thus: Percent growth of Botrytis cinerea after 7 days of incubation. Also noted: concentration or dose not given beside the values. Type of experiment: functional. In a few lines: as §3
In turn, `Cc1cc(/C=C/c2ccccc2)cc(=O)o1` showed a Growth of 100%.
Still for that read-out and setting: in the case of `COc1cc(=O)oc(C)c1/C=C/c1ccccc1` it was 100%; in that of `COc1ccc(-c2c(OC)cc(=O)oc2C)cc1`, 100%.
Take `COc1cc(C)oc(=O)c1-c1cccc([N+](=O)[O-])c1`: the Growth was 100%.
As for `COc1cc(C)oc(=O)c1-c1ccccc1`, the Growth stood at 100%.
`COc1cc(C)oc(=O)c1/C=C/c1ccccc1` yielded a Growth of 100%.

In a further experiment the test system is Staphylococcus aureus. The experiment can be described thus: Antimicrobial activity against Staphylococcus aureus was determined after 96 hours of incubation. It is filed as functional. In a few lines:
as §1
Molecule `Cc1cc(/C=C/c2ccccc2)cc(=O)o1` returned an Activity of 0 mm.
Still for that read-out and setting: in the case of `COc1cc(=O)oc(C)c1/C=C/c1ccccc1` it was 0 mm; in that of `COc1ccc(-c2c(OC)cc(=O)oc2C)cc1`, 13 mm; in that of `COc1cc(C)oc(=O)c1-c1cccc([N+](=O)[O-])c1`, 0 mm.
`COc1cc(C)oc(=O)c1-c1ccccc1`: the Activity worked out at 0 mm.
In the case of `COc1cc(C)oc(=O)c1/C=C/c1ccccc1`, the Activity is 0 mm.

The next experiment concerns Globisporangium ultimum. The experiment can be described thus: Percent growth of Pythium ultimum after 72 hours of incubation. It is filed as functional. The arrangement: concentration or dose not given beside the values. In a few lines: as §3
In the case of `Cc1cc(/C=C/c2ccccc2)cc(=O)o1`, the Growth worked out at 100%.
For `COc1cc(C)oc(=O)c1-c1cccc([N+](=O)[O-])c1`, the Growth amounted to 100%.
`COc1cc(C)oc(=O)c1-c1ccccc1` came in with a Growth of 100%.
Same read-out and setting: as for `COc1cc(C)oc(=O)c1/C=C/c1ccccc1`, the figure is 100%.

In the next experiment the test system is Globisporangium ultimum. The experiment can be described thus: Percent growth of Pythium ultimum after 7 days of incubation. It is filed as functional. Also noted: concentration or dose not given beside the values. In a few lines: as §3
With `Cc1cc(/C=C/c2ccccc2)cc(=O)o1`, the Growth stood at 100%.
`COc1cc(C)oc(=O)c1-c1cccc([N+](=O)[O-])c1` returned a Growth of 100%.
The molecule `COc1cc(C)oc(=O)c1-c1ccccc1` had a Growth of 100%.
For the molecule `COc1cc(C)oc(=O)c1/C=C/c1ccccc1`, the Growth is 100%.

For the next experiment, the system named is Botrytis cinerea. The experiment can be described thus: Percent growth of Botrytis cinerea after 72 hours of incubation. Also noted: concentration or dose not given beside the values. Type of experiment: functional. In a few lines:
as §3
In turn, `Cc1cc(/C=C/c2ccccc2)cc(=O)o1` had a Growth of 59%.
`COc1cc(=O)oc(C)c1/C=C/c1ccccc1` showed a Growth of 47%.
On to `COc1ccc(-c2c(OC)cc(=O)oc2C)cc1`, for which the Growth was 53%.
Same read-out and setting: in the case of `COc1cc(C)oc(=O)c1-c1ccccc1` it was 63%; in that of `COc1cc(C)oc(=O)c1/C=C/c1ccccc1`, 58%.

Another experiment deals with Fusarium oxysporum. The experiment in a line: Percent growth of Fusarium oxysporum after 7 days of incubation. It is filed as functional. Also noted: concentration or dose not given beside the values. In a few lines: as §3
`COc1cc(=O)oc(C)c1/C=C/c1ccccc1` returned a Growth of 51%.
`COc1ccc(-c2c(OC)cc(=O)oc2C)cc1` gave a Growth of 61%.
In turn, `COc1cc(C)oc(=O)c1-c1cccc([N+](=O)[O-])c1` displayed a Growth of 60%.
Turning to `COc1cc(C)oc(=O)c1-c1ccccc1`, the Growth is 60%.
With `COc1cc(C)oc(=O)c1/C=C/c1ccccc1`, the Growth is reported as 60%.

Another experiment deals with Thanatephorus cucumeris. The experiment in a line: Percent growth of Rhizoctonia solani after 72 hours of incubation. It is filed as functional. Also noted: concentration or dose not given beside the values. In a few lines: as §3
Take `Cc1cc(/C=C/c2ccccc2)cc(=O)o1`: the Growth turned out to be 47%.
Turning to `COc1cc(=O)oc(C)c1/C=C/c1ccccc1`, the Growth is listed as 67%.
In turn, `COc1ccc(-c2c(OC)cc(=O)oc2C)cc1` yielded a Growth of 69%.
On to `COc1cc(C)oc(=O)c1-c1ccccc1`, for which the Growth came out at 75%.
`COc1cc(C)oc(=O)c1/C=C/c1ccccc1` registered a Growth of 92%.

The subject of another experiment is Thanatephorus cucumeris. The experiment can be described thus: Percent growth of Rhizoctonia solani after 7 days of incubation. Type of experiment: functional. The arrangement: concentration or dose not given beside the values. In a few lines: as §3
As for `Cc1cc(/C=C/c2ccccc2)cc(=O)o1`, the Growth stood at 100%.
`COc1cc(=O)oc(C)c1/C=C/c1ccccc1` showed a Growth of 100%.
For `COc1ccc(-c2c(OC)cc(=O)oc2C)cc1`, the Growth was determined as 100%.
The same measure, in the same setting: in the case of `COc1cc(C)oc(=O)c1-c1cccc([N+](=O)[O-])c1` it was 100%; in that of `COc1cc(C)oc(=O)c1-c1ccccc1`, 100%; in that of `COc1cc(C)oc(=O)c1/C=C/c1ccccc1`, 100%.

In the next experiment the test system is Fusarium oxysporum. The experiment can be described thus: Percent growth of Fusarium oxysporum after 72 hours of incubation. Type of experiment: functional. The arrangement: concentration or dose not given beside the values. In a few lines: as §3
In the case of `COc1cc(=O)oc(C)c1/C=C/c1ccccc1`, the Growth amounted to 12%.
Same read-out and setting: in the case of `COc1ccc(-c2c(OC)cc(=O)oc2C)cc1` it was 11%.
The same measure, in the same setting: in the case of `COc1cc(C)oc(=O)c1-c1cccc([N+](=O)[O-])c1` it was 12%; in that of `COc1cc(C)oc(=O)c1-c1ccccc1`, 7.4%; in that of `COc1cc(C)oc(=O)c1/C=C/c1ccccc1`, 11%.

The subject of the next experiment is Bacillus subtilis. The experiment in a line: Antimicrobial activity against Bacillus subtilis was determined after 96 hours of incubation. Type of experiment: functional. In a few lines: as §1
Molecule `Cc1cc(/C=C/c2ccccc2)cc(=O)o1` came in with an Activity of 18 mm.
As to `COc1cc(=O)oc(C)c1/C=C/c1ccccc1`, the Activity worked out at 6 mm.
Turning to `COc1ccc(-c2c(OC)cc(=O)oc2C)cc1`, the Activity was 14 mm.
Molecule `COc1cc(C)oc(=O)c1-c1cccc([N+](=O)[O-])c1` came in with an Activity of 6 mm.
With `COc1cc(C)oc(=O)c1-c1ccccc1`, the Activity came to 6 mm.
Turning to `COc1cc(C)oc(=O)c1/C=C/c1ccccc1`, the Activity was 0 mm.

For the next experiment, the system named is Aspergillus niger. The experiment in a line: Percent growth of Aspergillus niger after 72 hours of incubation. The arrangement: concentration or dose not given beside the values. It is filed as functional. In a few lines:
as §3
As to `Cc1cc(/C=C/c2ccccc2)cc(=O)o1`, the Growth stood at 100%.
`COc1cc(=O)oc(C)c1/C=C/c1ccccc1` came in with a Growth of 71%.
Take `COc1ccc(-c2c(OC)cc(=O)oc2C)cc1`: the Growth worked out at 85%.
The molecule `COc1cc(C)oc(=O)c1-c1cccc([N+](=O)[O-])c1` had a Growth of 100%.
Take `COc1cc(C)oc(=O)c1-c1ccccc1`: the Growth is given as >95%.
For `COc1cc(C)oc(=O)c1/C=C/c1ccccc1`, the Growth is listed as >95%.
